Assay results taken from ChEMBL document CHEMBL4680377, “Discovery of a Novel Series of Pyridone-Based EP3 Antagonists for the Treatment of Type 2 Diabetes” (ACS Med Chem Lett, 2021).
≈ marks a conversion by molar mass, not a printed value.

Key:
[1] = Metabolic stability in rat liver microsomes assessed as intrinsic clearance half life; format: ADME, Microsome
[2] = Metabolic stability in human liver microsomes assessed as intrinsic clearance half life; format: ADME, Microsome
[3] = molecular target: T1, Prostaglandin E2 receptor EP3 subtype (Homo sapiens, UniProt P43115); test: Antagonist activity at human EP3 expressed in CHO cells assessed as suppression of sulprostone-induced inhibition of forskolin induced cAMP production measured after 30 mins by HTR-FRET assay; format: functional, cell-based
T1 sequence (P43115 whole entry): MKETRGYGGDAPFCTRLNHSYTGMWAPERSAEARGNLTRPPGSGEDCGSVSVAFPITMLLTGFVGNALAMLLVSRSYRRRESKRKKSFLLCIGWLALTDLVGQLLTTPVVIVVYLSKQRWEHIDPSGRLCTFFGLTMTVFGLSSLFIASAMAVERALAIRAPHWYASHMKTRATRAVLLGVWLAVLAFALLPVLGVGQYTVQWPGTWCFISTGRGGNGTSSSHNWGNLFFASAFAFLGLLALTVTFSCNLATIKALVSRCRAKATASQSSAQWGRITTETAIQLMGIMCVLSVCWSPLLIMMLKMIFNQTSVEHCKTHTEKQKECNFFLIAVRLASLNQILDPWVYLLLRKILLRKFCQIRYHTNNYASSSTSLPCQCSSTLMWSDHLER

[4] = Kinetic solubility of compound at pH 2; format: physicochemical; settings: buffer, read-out: Kinetic_solubility
[5] = molecular target: T1, Prostaglandin E2 receptor EP3 subtype; test: Displacement of [3H]-PGE2 from human EP3 expressed in Chem-1 cell membranes incubated for 2 hrs by TopCount scintillation plate reader analysis; parameters: species or system Membrane
[6] = Kinetic solubility of compound in PBS buffer; format: physicochemical; settings: read-out: Kinetic_solubility
[7] = Cmax in Sprague-Dawley rat at 10 mg/kg, po measured up to 24 hrs by LC-MS/MS analysis; format: ADME, organism-based; parameters: route oral, dose 10 mg/kg, time <=24; settings: in vivo
Outline: (§1)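 Sprague-Dawley rats, n = 3 per route, sampled over 24 h. Full PK: iv 2 mg/kg in 20% HPbCD with po 10 mg/kg given either in 0.5% HPMC or in 20% HPbCD, depending on study. Fast PK: po only, 10 mg/kg in 0.5% HPMC.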

[8] = AUClast in Sprague-Dawley rat at 10 mg/kg, po measured up to 24 hrs by LC-MS/MS analysis; format: ADME, organism-based; parameters: route oral, dose 10 mg/kg, time <=24; settings: in vivo; outline: as §1
[9] = Apparent permeability across apical to basolateral side in dog MDCK cells; format: ADME, cell-based, Canis lupus familiaris

Compound | half-life [1] | half-life [2] | IC50 [3] | solubility kinetic [4] | Ki [5] | solubility kinetic [6] | Cmax [7] | AUC(0-t) at 24 h [8] | Papp A→B [9]
CC(C)/C(=C1\NC(=O)OC1=O)c1ccc(-c2ccc3cccc(F)c3c2)[nH]c1=O | > 3 h | > 3 h |  |  |  |  |  |  | 
O=C1NC(=O)/C(=C/C2(c3ccc(-c4ccc5cccc(F)c5c4)[nH]c3=O)CC2)O1 | > 3 h | 2.48 h | 55 nM | 27.4 µM (≈ 10.7 µg/mL) | 28 nM | 33.4 µM (≈ 13 µg/mL) |  |  | 
O=C1NC(=O)/C(=C/C(Cc2ccccc2)c2ccc(-c3ccc4cccc(F)c4c3)[nH]c2=O)O1 (configuration not stated) | 2.96 h | 1.3 h |  | 0.9 µM (≈ 0.409 µg/mL) |  | 9.1 µM (≈ 4.14 µg/mL) |  |  | 
O=C1NC(=O)/C(=C/C(c2ccc(-c3ccc4cccc(F)c4c3)[nH]c2=O)C2CCCC2)O1 (configuration not stated) | > 3 h | 1.21 h |  |  |  |  |  |  | 
CCc1cccc2ccc(-c3ccc(C(/C=C4\OC(=O)NC4=O)(CC)CC)c(=O)[nH]3)cc12 | 1.77 h | 0.178 h |  |  |  |  |  |  | 
CCC(/C=C1\OC(=O)NC1=O)(CC)c1ccc(-c2ccc3cccc(F)c3c2)[nH]c1=O | > 3 h | 0.948 h |  | 13.5 µM (≈ 5.68 µg/mL) |  | 32.6 µM (≈ 13.7 µg/mL) | 58.1 µg/mL | 327 µg·h/mL | 
CCN1CCOc2ccc(-c3ccc(C(/C=C4\OC(=O)NC4=O)(CC)CC)c(=O)[nH]3)cc21 | 1.51 h | 0.972 h |  | 21 µM (≈ 9.19 µg/mL) |  | 24.1 µM (≈ 10.5 µg/mL) |  |  | 
CC(C)[C@H](C[C@H]1OC(=O)NC1=O)c1ccc(-c2ccc3cccc(F)c3c2)[nH]c1=O (relative stereo) | 0.95 h | 1.68 h | 15 nM | 24.4 µM (≈ 9.97 µg/mL) | 6 nM | 35.4 µM (≈ 14.5 µg/mL) |  |  | 10.3 ×10⁻⁶ cm/s
CC(C)C1(c2ccc(-c3ccc4ccccc4c3)[nH]c2=O)OC(O)=NC1=O (configuration not stated) |  |  | 68 nM |  |  |  |  |  | 
CCn1ncc2cc(C)c(-c3ccc(C(/C=C4\OC(=O)NC4=O)(CC)CC)c(=O)[nH]3)cc21 |  |  | > 20000 nM |  | 5700 nM |  |  |  | 
CCC(/C=C1\OC(=O)NC1=O)(CC)c1ccc(-c2ccc3c(c2)OC(C)(C)CC3)[nH]c1=O |  |  | > 20000 nM |  | 2600 nM |  |  |  | 
CC(C)C(c1ccc(-c2ccc3cccc(F)c3c2)[nH]c1=O)C1C(=O)NC(=O)N1C (configuration not stated) | 0.263 h | 0.375 h |  | 13.6 µM (≈ 5.54 µg/mL) |  | 17.9 µM (≈ 7.29 µg/mL) |  |  | 
Cc1cc(C(/C=C2\OC(=O)NC2=O)C(C)C)c(=O)[nH]c1-c1ccc2cccc(F)c2c1 (configuration not stated) | > 3 h | > 3 h |  | 39.4 µM (≈ 16.6 µg/mL) |  | 35.7 µM (≈ 15 µg/mL) |  |  | 
CCC(CC)C(/C=C1\OC(=O)NC1=O)c1ccc(-c2ccc3cccc(F)c3c2)[nH]c1=O (configuration not stated) | > 3 h | > 3 h |  | 3.68 µM (≈ 1.6 µg/mL) |  | 33.7 µM (≈ 14.6 µg/mL) |  |  | 
CC(C)C(c1ccc(-c2ccc3cccc(F)c3c2)[nH]c1=O)C1NC(=O)NC1=O (configuration not stated) | 0.145 h | 0.578 h |  | 5.8 µM (≈ 2.28 µg/mL) |  | 10.6 µM (≈ 4.17 µg/mL) |  |  | 
CC(C)[C@H](/C=C1\OC(=O)NC1=O)c1ccc(-c2ccc3cccc(F)c3c2)[nH]c1=O | > 3 h | > 3 h |  | 10.8 µM (≈ 4.39 µg/mL) |  | 25.4 µM (≈ 10.3 µg/mL) |  |  | 
O=C1NC(=O)/C(=C/C2(c3ccc(-c4ccc5cccc(F)c5c4)[nH]c3=O)CCCC2)O1 | > 3 h | > 3 h |  | 2.55 µM (≈ 1.07 µg/mL) |  | 24.5 µM (≈ 10.3 µg/mL) |  |  | 
O=C1NC(=O)/C(=C/C(c2ccc(-c3ccc4cccc(F)c4c3)[nH]c2=O)C2CC2)O1 (configuration not stated) | > 3 h | 1.98 h |  | 3.85 µM (≈ 1.56 µg/mL) |  | 30.8 µM (≈ 12.5 µg/mL) |  |  | 
CC(C)C(/C=C1\SC(=O)NC1=O)c1ccc(-c2ccc3cccc(F)c3c2)[nH]c1=O (configuration not stated) | 2.62 h | > 3 h |  | 4.8 µM (≈ 2.03 µg/mL) |  | 25.6 µM (≈ 10.8 µg/mL) |  |  | 15.4 ×10⁻⁶ cm/s
CCn1cc2c(F)c(-c3ccc(C(/C=C4\OC(=O)NC4=O)(CC)CC)c(=O)[nH]3)ccc2n1 |  |  | > 20000 nM |  | > 10000 nM |  |  |  | 
CCC(/C=C1\OC(=O)NC1=O)(CC)c1ccc(-c2ccc3cc(F)cc(F)c3c2)[nH]c1=O | > 3 h | > 3 h | 45 nM |  | 28 nM |  |  |  | 
CC(C)C(c1ccc(-c2ccc3cccc(F)c3c2)[nH]c1=O)C1SC(=O)NC1=O (configuration not stated) | 0.76 h | 1.87 h |  | 11.3 µM (≈ 4.64 µg/mL) |  | 20.1 µM (≈ 8.25 µg/mL) |  |  | 26.3 ×10⁻⁶ cm/s
